GSK3B inh – human GSK3beta kinase inhibition; activity score (negative = inhibition), % at 10 µM; GST-GSK3beta kinase, ADP-Glo luminescence, 60 min; hits give low values; AID 2097; 0.038% of 300,000 active; P49841;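 active = more than half of replicate wells score below -50%, meaning over 50% inhibition versus plate controls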;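 note: 0% = median DMSO wells and -100% = median GW8510 positive control wells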
Target sequence (P49841 whole entry, looked up): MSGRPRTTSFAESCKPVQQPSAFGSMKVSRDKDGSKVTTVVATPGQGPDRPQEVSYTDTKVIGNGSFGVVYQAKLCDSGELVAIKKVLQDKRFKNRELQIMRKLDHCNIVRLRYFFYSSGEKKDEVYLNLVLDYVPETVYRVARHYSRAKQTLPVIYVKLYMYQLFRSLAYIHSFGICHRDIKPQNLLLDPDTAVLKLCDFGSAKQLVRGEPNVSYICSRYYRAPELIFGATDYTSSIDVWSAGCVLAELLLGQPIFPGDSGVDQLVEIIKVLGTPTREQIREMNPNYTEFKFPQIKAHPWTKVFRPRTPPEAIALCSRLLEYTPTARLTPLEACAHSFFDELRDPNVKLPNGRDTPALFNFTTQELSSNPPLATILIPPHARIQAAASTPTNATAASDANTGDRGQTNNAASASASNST
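Assay system: GST-tagged human GSK3beta kinase, cell-free; Input: 1.6 ng GSK3beta; Medium: Tris/MgCl2 kinase buffer; Timing: 60 min enzyme reaction, room temperature; Signal: ADP-Glo luminescence quantifying ADP generated by kinase; Evaluation: score relative to plate controls; Benchmarks: DMSO neutral wells and GW8510 at 20 µM as positive.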
GSK3A inh – blocks human GSK-3 alpha kinase; P49840; ADP-Glo luminescence, 60 min; inhibition, % at 10 µM; 0.1% of 320,000 active; AID 2650;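 active = more than half of replicates show inhibition above 20%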;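 note: GST-tagged GSK-3 alpha with peptide substrate and 25 µM ATP; 0% = DMSO neutral wells and 100% = GW8510 positive control wells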
DYRK1A inh – inhibitors of rat Dyrk1A kinase. Q63470. ADP-Glo luminescence, NFATc1 peptide. inhibition, % at 12.5 µM. 0.43% of 310,000 active. AID 504441; in the data active = inhibition above about 50%;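 note: plate controls were vehicle with enzyme for no effect and no enzyme for full effect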
STK33 kinase inh – human STK33 kinase inhibition; purified STK33, MBP phosphorylation, ADP-Glo luminescence; inhibition, % at 10 µM; 0.073% of 320,000 active; AID 2661;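 active = inhibition at or above 25%, using the most active replicate where run in duplicate; inactive = inhibition below 25%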
CDK5 inh – CDK5/p35 (human) kinase inhibition | Recombinant CDK5/p35, ADP-Glo luminescence, 60 min | 0.01% of 330,000 active | Q00535+Q15078 | inhibition, % at 10 µM;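 active = highest replicate inhibition of at least 50% and at least 75% of replicates reaching 50%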;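 note: plate controls were DMSO neutral control for no effect and GW8510 at 10 µM for full effect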
The depositor's hits bear a star; x = no result given. Only a selection was taken, and hits are over-represented in it overall.

SMILES | GSK3B inh | GSK3A inh | DYRK1A inh | STK33 kinase inh | CDK5 inh
COc1ccc(C(=O)NNC(=O)c2ccccn2)cc1 | -33 | 45 | 49 | 41* | 55*
CCSc1nc(N2CCOCC2)c2c(c1C#N)CCCC2 | -17 | 6 | 20 | 31* | 1
Cn1ccc(NC(=O)Nc2cccc([N+](=O)[O-])c2)n1 | -3 | 1 | 3 | -1 | 1
O=C(Nc1nnc(CSCc2ccc(F)cc2)s1)c1cccc([N+](=O)[O-])c1 | -5 | -1 | 53* | -1 | 0
O=C(CCc1ccc(O)cc1)c1c(O)cc(O)cc1O | -7 | 9 | 33 | 30* | 12
COC(=O)c1cc(OCC(=O)Nc2ccc3c(c2)CCC3)cc(C(=O)OC)c1 | x | -4 | x | 1 | -1
NCc1cccc(CNc2ccc([N+](=O)[O-])cc2C(N)=O)c1 | x | 84* | 24 | 1 | 20
CCOC(=O)C[C@H]1c2cc(F)ccc2S(=O)(=O)N1C(C)C | 1 | -1 | 2 | -6 | 0
COCCNC(=O)/C(C#N)=C/c1cc(Br)c(O)c(OC)c1 | -12 | 14 | 13 | 2 | 0
CCn1c(C)nc2cc(-c3nc4n(n3)Cc3ccccc3-4)ccc21 | -21 | 51* | 17 | 45* | 13
CSc1nc2sccc2c(=O)[nH]1 | 2 | 2 | 0 | 1 | -2
O=C(O)c1cccc(Nc2nc(-c3cccnc3)nc3ccccc23)c1 | -1 | 44 | 17 | 32* | 0
COc1cc(C)ccc1OCc1cc(C(=O)N2CCN(C3CCCCC3)CC2)no1 | -3 | x | 7 | x | -1
CN(C)S(=O)(=O)c1cccc(NC(=S)Nc2ccc3cn[nH]c3c2)c1 | -1 | 22 | x | 48* | 2
C/C=C/Cn1c(SCc2ccc(Cl)cc2)nc2c1c(=O)[nH]c(=O)n2C | -2 | 2 | 2 | 29* | 1
N#CC1=C2SCN(Cc3ccccc3)CN2C(=O)CC1c1ccccc1F (centres undefined) | -8 | 61* | 8 | 0 | 15
CCOC(=O)C1=C(COC(=O)C2CC(=O)N(CCc3ccccc3)C2)NC(=O)NC1C (centres undefined) | x | -1 | -4 | -3 | 0
COc1ccc(/C=N/n2c(-c3ccccc3)n[nH]c2=S)cc1 | 1 | 4 | -3 | 5 | -2
CCn1c2ccccc2c2cc(/C=N/n3cnnc3)ccc21 | -2 | 0 | 4 | 3 | -1
COc1ccccc1NC(=O)Nc1ncccc1C | 3 | -1 | 7 | 30* | 0
Cc1ccc(C(=O)OCC(=O)NC(C)c2ccccc2)s1 (centres undefined) | x | -3 | 3 | -1 | -1
COC(=O)c1ccccc1NC(=O)N1CCN(C/C=C/c2ccccc2)CC1 | 3 | -1 | -5 | 32* | -1
CCOCCCN1C(=O)CN(C2CCC(C)CC2)C(=O)C1c1ccc(C)cc1 (centres undefined) | -2 | 0 | 3 | -2 | -1
Clc1ccc(CSc2nnc(-c3ccncc3)o2)cc1 | -48 | 10 | 5 | -1 | 1
COCCNC(=O)/C(C#N)=C/c1cc(C(C)C)c(OC)cc1C | -1 | 0 | 1 | 1 | 1
SMILES | GSK3B inh | GSK3A inh | DYRK1A inh | STK33 kinase inh | CDK5 inh
O=C(COC(=O)C1=Cc2ccccc2OC1)NCc1ccc(F)cc1 | x | x | 5 | x | 1
CCC(C)Nc1nc(N)c([N+](=O)[O-])c(Nc2ccccc2OC)n1 (centres undefined) | -55* | 66* | 39 | 1 | 1
Oc1ccccc1-c1nc(NCCN2CCOCC2)c2ccccc2n1 | -2 | 1 | 19 | 60* | x
CCCC1=C(C(=O)OCC)C(c2cccs2)n2ncnc2N1 (centres undefined) | -42 | 61* | -1 | -1 | -2
C#CCOCCOCCOCCNc1nc(N2CCN(C(=O)CCCCCCCCCCNC(=O)[C@H](CO)n3cc(CCCCCN)nn3)CC2)nc(N2CCN(C(=O)CCCCCCCCCCNC(=O)[C@H](CCCN=C(N)N)n3cc(C[C@@H](C)CC)nn3)CC2)n1 | x | 24 | x | 21 | x
COc1cccc(Nc2nc(-c3cccc(N4C(=O)c5ccccc5C4=O)c3)cs2)c1 | -1 | -2 | 2 | -1 | 0
CSc1nc(N)nc2c1ncn2CC(=O)N1CCN(Cc2c(C)cc(C)cc2C)CC1 | x | -2 | 3 | 1 | -1

Screening data deposited in PubChem BioAssay by Broad Institute.
